Our source for the EC50 values is ChEMBL document CHEMBL1125349 (J Med Chem, 1992).

Assay [1] addresses Substance-P receptor (Cavia porcellus, UniProt P30547). The assay is described as follows: In vitro agonistic activity against tachykinin receptor 1 of guinea pig ileum longitudinal smooth muscle. In kind it is functional, tissue-based.
Assay [2] deals with T1, Neuromedin-K receptor (Rattus norvegicus, UniProt P16177).
T1 sequence (P16177 whole entry): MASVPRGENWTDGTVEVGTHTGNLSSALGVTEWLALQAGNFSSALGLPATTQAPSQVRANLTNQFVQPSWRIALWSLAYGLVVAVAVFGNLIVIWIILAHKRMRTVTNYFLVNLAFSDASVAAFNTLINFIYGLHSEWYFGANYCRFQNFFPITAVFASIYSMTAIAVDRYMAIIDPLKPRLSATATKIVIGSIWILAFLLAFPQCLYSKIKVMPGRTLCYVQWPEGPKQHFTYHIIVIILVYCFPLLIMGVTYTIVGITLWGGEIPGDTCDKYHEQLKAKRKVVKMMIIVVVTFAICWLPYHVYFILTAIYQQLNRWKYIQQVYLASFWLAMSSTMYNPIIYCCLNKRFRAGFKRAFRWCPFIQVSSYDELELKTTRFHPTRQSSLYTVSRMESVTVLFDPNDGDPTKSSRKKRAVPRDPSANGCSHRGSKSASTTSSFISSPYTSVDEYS
The assay is described as follows: In vitro agonistic activity against tachykinin receptor 3 of everted rat protal vein. In kind it is functional. Put shortly:
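Everted isolated portal vein segments from male AH/A rats, 3-mL baths at 37 °C, 0.5 g resting tension, modified Krebs-Henseleit medium, isotonic contractions. […] Equipotent molar ratios were calculated and related to the reference agonist's mean EC50.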

For assay [3], the target named is T2, Substance-K receptor (Rattus norvegicus, UniProt P16610).
T2 sequence (P16610 whole entry): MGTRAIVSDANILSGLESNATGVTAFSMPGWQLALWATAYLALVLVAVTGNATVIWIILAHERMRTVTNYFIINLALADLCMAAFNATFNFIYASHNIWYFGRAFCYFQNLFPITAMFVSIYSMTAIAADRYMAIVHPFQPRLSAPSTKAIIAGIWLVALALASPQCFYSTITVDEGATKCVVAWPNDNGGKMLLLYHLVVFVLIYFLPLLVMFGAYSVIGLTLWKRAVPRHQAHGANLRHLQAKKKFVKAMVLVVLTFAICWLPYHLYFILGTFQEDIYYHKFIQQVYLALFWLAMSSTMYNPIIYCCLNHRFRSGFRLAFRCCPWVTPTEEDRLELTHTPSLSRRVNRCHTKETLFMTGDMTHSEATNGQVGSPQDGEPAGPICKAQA
Nature of the assay: In vitro agonistic activity against tachykinin receptor 2 of rat colon muscularis mucosae. In kind it is functional. Put shortly: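 Colon muscularis mucosae from male AH/A rats (250-350 g), 3-mL baths, 0.5 g resting tension, 35 °C, with atropine, mepyramine, methysergide and indomethacin (1 µM each). Isotonic contraction was recorded.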

Non-standard residues stand in square brackets, D forms with d. Residues, ends and D or L forms follow the SMILES beside them. Ava = NCCCCC(=O)O Some results are limits rather than exact numbers.

Sequence of Substance-P receptor (P30547 whole entry): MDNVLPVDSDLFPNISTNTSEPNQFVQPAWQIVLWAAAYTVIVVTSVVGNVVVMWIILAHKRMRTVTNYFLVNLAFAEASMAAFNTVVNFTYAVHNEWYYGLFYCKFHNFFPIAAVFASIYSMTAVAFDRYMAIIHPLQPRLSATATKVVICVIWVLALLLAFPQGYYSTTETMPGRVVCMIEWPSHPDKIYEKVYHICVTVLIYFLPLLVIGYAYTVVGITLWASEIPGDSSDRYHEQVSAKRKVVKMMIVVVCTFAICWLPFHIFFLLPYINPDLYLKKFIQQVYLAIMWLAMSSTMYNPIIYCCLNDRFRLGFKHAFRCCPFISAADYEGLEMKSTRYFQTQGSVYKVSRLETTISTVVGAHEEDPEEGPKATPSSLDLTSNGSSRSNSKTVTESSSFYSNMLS

As for `CSCC[C@H](NC(=O)[C@H](CC(C)C)N1CC[C@@H](NC(=O)[C@@H](NC(=O)[C@H](Cc2ccccc2)NC(=O)[C@H](CO)NC(=O)[C@H](CC(=O)O)NC(=O)[C@@H](N)CCCCN)C(C)C)C1=O)C(N)=O`, the EC50 – broadly, the concentration needed to bring the measured effect to its halfway point – in assay [1] came out at 4240 nM; in assay [2], 1180 nM; in assay [3] it was 3.7 nM.

Consider `CSCC[C@H](NC(=O)[C@H](CC(C)C)N1CC2CCN(C(=O)[C@@H](NC(=O)[C@H](Cc3ccccc3)NC(=O)[C@H](CO)NC(=O)[C@H](CC(=O)O)NC(=O)[C@@H](N)CCCCN)C(C)C)C2C1=O)C(N)=O` (stereo not given in full), for which the EC50 in assay [1] is 1130 nM; in assay [2], 2720 nM; in assay [3], 59 nM.

`CSCC[C@H](NC(=O)[C@H](CC(C)C)N1CC[C@]2(CCCN2C(=O)[C@H](Cc2ccccc2)NC(=O)[C@H](Cc2ccccc2)NC(=O)CCCCN)C1=O)C(N)=O`: the EC50 in assay [1] amounted to 307 nM; in assay [3] it was 1390 nM.

For `CSCC[C@H](NC(=O)[C@H](CC(C)C)N1C[C@H]2CCN(C(=O)[C@H](Cc3ccccc3)NC(=O)[C@H](Cc3ccccc3)NC(=O)CCCCN)[C@H]2C1=O)C(N)=O`, the values for the concentration giving a half-maximal response (EC50) in assay [1], in assay [2] and in assay [3] were 545 nM, above 18000 nM and 15 nM, respectively.

`CSCC[C@H](NC(=O)[C@H](CC(C)C)N1CCC(NC(=O)[C@@H](NC(=O)[C@H](Cc2ccccc2)NC(=O)[C@H](CO)NC(=O)[C@H](CC(=O)O)NC(=O)[C@H](CCCCN)NC(C)=O)C(C)C)C1=O)C(N)=O` (stereo not given in full): the 50% effective concentration (EC50) in assay [1] turned out to be 44 nM; in assay [3], 1.3 nM.

As to `CSCC[C@H](NC(=O)[C@H](CC(C)C)N1CCC(NC(=O)[C@H](Cc2ccccc2)NC(=O)[C@H](Cc2ccccc2)NC(=O)CCCCN)C1=O)C(N)=O` (stereo not given in full), the EC50 turned out to be 86 nM in assay [1], 10600 nM in assay [2] and 62 nM in assay [3].

Turning to `CSCC[C@H](NC(=O)[C@H](CC(C)C)NC(=O)[C@H]1CCCN1C(=O)[C@H](Cc1ccccc1)NC(=O)[C@H](Cc1ccccc1)NC(=O)CCCCN)C(N)=O`, the EC50 in assay [1] is 830 nM; in assay [2], above 30000 nM; in assay [3], 92 nM.

Consider `CSCC[C@H](NC(=O)[C@H](CC(C)C)N1CC2CCN(C(=O)[C@H](Cc3ccccc3)NC(=O)[C@H](Cc3ccccc3)NC(=O)[C@H](CO)NC(=O)[C@H](CC(=O)O)NC(=O)[C@@H](N)CCCCN)C2C1=O)C(N)=O` (stereo not given in full), for which the half-maximal effective concentration (EC50) was found to be 1030 nM in assay [1], 2630 nM in assay [2] and 45 nM in assay [3].

Consider `CSCC[C@H](NC(=O)[C@H](CC(C)C)NC(=O)CNC(=O)[C@@H](NC(=O)[C@H](Cc1ccccc1)NC(=O)[C@H](CO)NC(=O)[C@H](CC(=O)O)NC(=O)[C@@H](N)CCCCN)C(C)C)C(N)=O`, for which the EC50 in assay [1] turned out to be 61 nM; in assay [2], 870 nM; in assay [3], 3 nM.

Turning to `CSCC[C@H](NC(=O)[C@@H](CC(C)C)N1C[C@H]2CCN(C(=O)[C@H](Cc3ccccc3)NC(=O)[C@H](Cc3ccccc3)NC(=O)CCCCN)[C@H]2C1=O)C(N)=O`, the values for the half-maximal effective concentration (EC50) in assay [1], in assay [2] and in assay [3] were 5230 nM, above 47000 nM and 2100 nM, respectively.

Turning to `CSCC[C@H](NC(=O)[C@H](CC(C)C)N1C[C@@H]2CCN(C(=O)[C@H](Cc3ccccc3)NC(=O)[C@H](Cc3ccccc3)NC(=O)CCCCN)[C@@H]2C1=O)C(N)=O`, the figures for the 50% effective concentration (EC50) in assay [1], in assay [2] and in assay [3] were 37700 nM, above 8220 nM and 1190 nM, respectively.

Turning to `CSCC[C@H](NC(=O)[C@@H](CC(C)C)N1C[C@@H]2CCN(C(=O)[C@H](Cc3ccccc3)NC(=O)[C@H](Cc3ccccc3)NC(=O)CCCCN)[C@@H]2C1=O)C(N)=O`, the half-maximal effective concentration (EC50) in assay [1] was 3730 nM; in assay [2], above 30000 nM; in assay [3], 566 nM.

Take `CSCC[C@H](NC(=O)[C@H](CC(C)C)NC(=O)[C@@H]1CCCN1C(=O)[C@H](Cc1ccccc1)NC(=O)[C@H](Cc1ccccc1)NC(=O)CCCCN)C(N)=O`: the concentration for a half-maximal effect (EC50) in assay [1] was 13.4 nM; in assay [2], above 10000 nM; in assay [3], 13000 nM.

For `CSCC[C@H](NC(=O)[C@H](CC(C)C)NC(=O)CNC(=O)[C@H](Cc1ccccc1)NC(=O)[C@H](Cc1ccccc1)NC(=O)CCCCN)C(N)=O` (H-[Ava]FFGLM-NH2), the results for the EC50 in assay [1], in assay [2] and in assay [3] were 38 nM, 11300 nM and 1190 nM, respectively.

`CSCC[C@H](NC(=O)[C@H](CC(C)C)NC(=O)CNC(=O)[C@@H](NC(=O)[C@H](Cc1ccccc1)NC(=O)CCCCN)C(C)C)C(N)=O` (H-[Ava]FVGLM-NH2): the EC50 was 86 nM in assay [1] and 94 nM in assay [3].

For the compound `CSCC[C@H](NC(=O)[C@H](CC(C)C)NC(=O)CNC(=O)[C@@H](NC(=O)[C@H](Cc1ccccc1)NC(=O)[C@H](CO)NC(=O)[C@H](CC(=O)O)NC(=O)[C@@H](NC(=O)[C@H](CCCCN)NC(=O)[C@@H](N)Cc1cnc[nH]1)[C@@H](C)O)C(C)C)C(N)=O` [NEUROKININ A], the EC50 is 13.7 nM in assay [1] and 563 nM in assay [2].

In the case of `CSCC[C@H](NC(=O)[C@H](CC(C)C)NC(=O)CNC(=O)[C@@H](NC(=O)[C@H](Cc1ccccc1)NC(=O)[C@H](Cc1ccccc1)NC(=O)[C@H](CC(=O)O)NC(=O)[C@H](Cc1c[nH]cn1)NC(=O)[C@H](CCSC)NC(=O)[C@@H](N)CC(=O)O)C(C)C)C(N)=O` [NEUROKININ B], the concentration for a half-maximal effect (EC50) in assay [1] was found to be 68 nM; in assay [2] it was 6.3 nM.

Take `CSCC[C@H](NC(=O)[C@H](CC(C)C)NC(=O)CNC(=O)[C@H](Cc1ccccc1)NC(=O)[C@H](Cc1ccccc1)NC(=O)[C@H](CCC(N)=O)NC(=O)[C@H](CCC(N)=O)NC(=O)[C@@H]1CCCN1C(=O)[C@H](CCCCN)NC(=O)[C@@H]1CCCN1C(=O)[C@@H](N)CCCN=C(N)N)C(N)=O` [SUBSTANCE P]: the EC50 in assay [2] is 7500 nM.

In the case of H-KDSFFGLM-NH2, the EC50 in assay [1] turned out to be 45 nM; in assay [2], 857 nM; in assay [3], 33 nM.
